Screening results (PubChem)
H9c2 TAG inh: inhibitors of triacylglycerol accumulation | H9c2 cells, Nile Red lipid (TAG) fluorescence; cells loaded with 200 µM oleic acid | inhibition, % at 12.5 µM | 230,000 compounds, 0.66% hits | AID 651582;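 active means pattern-corrected inhibition of lipid staining of at least 50% with the nuclear-stain viability signal not falling by more than 50%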;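 further: 0% = DMSO wells and 100% = triacsin C control wells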
APP transl inh: APP translation inhibition. SH-SY5Y APP 5'UTR-luciferase reporter, luminescence. inhibition, % at 2 µM. 190,000 compounds, 0.82% hits;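 active means inhibition above a set limit, derived from the sample mean plus 3 SD, cut at about 45% in these data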
aSyn 5UTR inh: 5' untranslated region of α-synuclein, MLPCN primary screen; 300,000 compounds, 0.82% hits; alpha-synuclein 5'UTR reporter, inhibitor activity; inhibition, % (tested at 7.5 µM); AID 1813; in the data active means inhibition above about 60%;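 further: H4 neuroglioblastoma cells stably carrying SNCA 5'UTR luciferase fusion; 0% = DMSO wells and 100% = positive control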
Jurkat NFkB inh: lowers PMA/ionomycin-induced NF-kB signal in Jurkat cells; inhibition, % at 4 µM; 330,000 compounds, 0.53% hits; PMA/ionomycin-induced NF-kB luciferase reporter, luminescence; in the data active means inhibition above about 50%
697 NFkB inh: inhibitors of the PMA/ionomycin-induced NF-kB reporter in 697 B cells | 697 B-cell NF-kB luciferase reporter, 16 h | inhibition, % at 4 µM | 330,000 compounds, 0.33% hits | AID 435022; in the data active means inhibition above about 35%
Hep lipid drop: modulators of hepatic lipid droplet formation; inhibition, % at 6.5 µM; AML12 mouse hepatocytes, oleate lipid droplets, BODIPY imaging; AID 1656; 240,000 compounds, 0.4% hits;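 active means lipid droplet intensity inhibited by at least 50%, with more than 500 cells counted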
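Material – mouse AML12 hepatocyte cell line, fixed after treatment · Compound dosing – one dose, 6.5 µM compound · Times – compound with oleate, overnight · Measured by – Image-based BODIPY and DAPI two-channel analysis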
Jurkat NFkB conf: lowers PMA/ionomycin-induced NF-kB signal in Jurkat cells; AID 435020; inhibition, % at 4 µM; shares compounds with Jurkat NFkB inh; 2,700 compounds, 27% hits; Jurkat NF-kB luciferase, 16 h;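 active means inhibition reaching about 45% at 4 µM in either replicate, limit read from the data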;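 further: plate controls were PMA/ionomycin stimulated DMSO wells for no effect and unstimulated DMSO wells for full effect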
Active calls of the source: *; . = not tested or not shown. Only some compounds are listed: those with a hit (about 1.9% of all), similar ones and a draw of the others.

SMILES | H9c2 TAG inh | APP transl inh | aSyn 5UTR inh | Jurkat NFkB inh | 697 NFkB inh | Hep lipid drop | Jurkat NFkB conf
CCOc1ccc(C(C)=O)cc1COc1cccnc1[N+](=O)[O-] | . | . | -45 | 54* | -11 | -2 | 19
Cc1ccc(-n2c(C)cc(/C=c3/sc4nc5ccccc5n4c3=O)c2C)cc1 | . | 27 | 67* | 56* | -57 | 17 | 19
COc1ccc(NC(=S)N/C(=N/CS(=O)(=O)c2ccccc2)c2ccccc2)cc1 | . | -47 | -90 | -151 | -211 | -4 | -9
COc1ccc(S(=O)(=O)N2CCC(C(=O)N(CC(C)C)C3CCS(=O)(=O)C3)CC2)cc1OC (stereo unspecified) | 4 | . | 5 | 3 | 21 | . | .
Cc1cc(C)cc(C(=O)Nc2ccc(N3CCCC3)cc2)c1 | 3 | -146 | -120 | -160 | -128 | 0 | 1
O=C(NCc1cccnc1)c1ccc(COc2ccccc2Br)o1 | . | -16 | 39 | 72* | 1 | -3 | -5
CC(C)(C)C(=O)N/C(N)=N/c1nc2ccccc2o1 | 0 | . | -63 | -156 | -226 | -2 | -141
CCOc1cccc(-c2nnc3n2N=C(c2cc(OC)ccc2OC)CS3)c1 | 12 | 88* | 63* | 53* | -64 | -112 | 48*
